Legend:
[1] = test system: Cryptococcus gattii species complex; assay: Ratio of compound MIC for Cryptococcus gattii L28/02 in presence of fluconazole to compound MIC for Cryptococcus gattii L28/02 in absence of fluconazole by checkerboard microtiter test; type: functional, Cryptococcus bacillisporus
Method in brief: (§1)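 Checkerboard microdilution: eight two-fold dilutions of test compound (0.11 to 15.6 µM) crossed with amphotericin B (0.025 to 3.9 µM, in DMSO) or fluconazole (0.48 to 62.5 µM, in water). Inoculum per CLSI M27-A3 in RPMI-MOPS pH 7.0, 1-5 x10^3 cells/mL. Growth 48 to 72 h. Effective MIC is the combination concentration giving complete inhibition. FICs derived from MICs in combination versus alone.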

Cryptococcus neoformans [2] = assay: Ratio of compound MIC for Cryptococcus neoformans 27JF in presence of fluconazole to compound MIC for Cryptococcus neoformans 27JF in absence of fluconazole by checkerboard microtiter test; type: functional; method in brief: as §1
Cryptococcus neoformans [3] = assay: Ratio of compound MIC for Cryptococcus neoformans F10 in presence of fluconazole to compound MIC for Cryptococcus neoformans F10 in absence of fluconazole by checkerboard microtiter test; type: functional; method in brief: as §1
Cryptococcus neoformans [4] = assay: Ratio of compound MIC for Cryptococcus neoformans VM-MCMMPI in presence of amphotericin B to compound MIC for Cryptococcus neoformans VM-MCMMPI in absence of amphotericin B by checkerboard microtiter test; type: functional; method in brief: as §1
[5] = test system: Cryptococcus gattii species complex; assay: Ratio of compound MIC for Cryptococcus gattii L27/01 in presence of fluconazole to compound MIC for Cryptococcus gattii L27/01 in absence of fluconazole by checkerboard microtiter test; type: functional, Cryptococcus bacillisporus; method in brief: as §1
Cryptococcus neoformans [6] = assay: Ratio of compound MIC for Cryptococcus neoformans ATCC 24067 in presence of fluconazole to compound MIC for Cryptococcus neoformans ATCC 24067 in absence of fluconazole by checkerboard microtiter test; type: functional; method in brief: as §1
[7] = test system: Cryptococcus gattii species complex; assay: Ratio of compound MIC for Cryptococcus gattii L28/02 in presence of amphotericin B to compound MIC for Cryptococcus gattii L28/02 in absence of amphotericin B by checkerboard microtiter test; type: functional, Cryptococcus bacillisporus; method in brief: as §1
Cryptococcus gattii = assay: Ratio of compound MIC for Cryptococcus gattii ATCC 24065 in presence of amphotericin B to compound MIC for Cryptococcus gattii ATCC 24065 in absence of amphotericin B by checkerboard microtiter test
[8] = test system: Cryptococcus gattii species complex; assay: Ratio of compound MIC for Cryptococcus gattii 135L/03 in presence of amphotericin B to compound MIC for Cryptococcus gattii 135L/03 in absence of amphotericin B by checkerboard microtiter test; type: functional, Cryptococcus bacillisporus
Cryptococcus neoformans [9] = assay: Ratio of compound MIC for Cryptococcus neoformans 28JF in presence of amphotericin B to compound MIC for Cryptococcus neoformans 28JF in absence of amphotericin B by checkerboard microtiter test; type: functional; method in brief: as §1
Cryptococcus neoformans [10] = assay: Ratio of compound MIC for Cryptococcus neoformans LMM820 in presence of fluconazole to compound MIC for Cryptococcus neoformans LMM820 in absence of fluconazole by checkerboard microtiter test; type: functional; method in brief: as §1
Cryptococcus neoformans [11] = assay: Ratio of compound MIC for Cryptococcus neoformans ATCC 24067 in presence of amphotericin B to compound MIC for Cryptococcus neoformans ATCC 24067 in absence of amphotericin B by checkerboard microtiter test; type: functional; method in brief: as §1
[12] = test system: Cryptococcus gattii species complex; assay: Ratio of compound MIC for Cryptococcus gattii LMM818 in presence of fluconazole to compound MIC for Cryptococcus gattii LMM818 in absence of fluconazole by checkerboard microtiter test; type: functional, Cryptococcus bacillisporus; method in brief: as §1
Cryptococcus neoformans [13] = assay: Ratio of compound MIC for Cryptococcus neoformans CN31 in presence of amphotericin B to compound MIC for Cryptococcus neoformans CN31 in absence of amphotericin B by checkerboard microtiter test; type: functional; method in brief: as §1
Cryptococcus neoformans [14] = assay: Ratio of compound MIC for Cryptococcus neoformans ATCC 28957 in presence of amphotericin B to compound MIC for Cryptococcus neoformans ATCC 28957 in absence of amphotericin B by checkerboard microtiter test; type: functional; method in brief: as §1
[15] = test system: Cryptococcus gattii species complex; assay: Ratio of compound MIC for Cryptococcus gattii L24/01 in presence of amphotericin B to compound MIC for Cryptococcus gattii L24/01 in absence of amphotericin B by checkerboard microtiter test; type: functional, Cryptococcus bacillisporus; method in brief: as §1
Cryptococcus neoformans [16] = assay: Ratio of compound MIC for Cryptococcus neoformans 28JF in presence of fluconazole to compound MIC for Cryptococcus neoformans 28JF in absence of fluconazole by checkerboard microtiter test; type: functional; method in brief: as §1
Cryptococcus neoformans [17] = assay: Ratio of compound MIC for Cryptococcus neoformans 27JF in presence of amphotericin B to compound MIC for Cryptococcus neoformans 27JF in absence of amphotericin B by checkerboard microtiter test; type: functional; method in brief: as §1
[18] = Selectivity index, ratio of IC50 for African green monkey Vero cells to MIC for Cryptococcus gattii ATCC 24065; type: toxicity, cell-based
Cryptococcus neoformans [19] = assay: Ratio of compound MIC for Cryptococcus neoformans VM-MCMMPI in presence of fluconazole to compound MIC for Cryptococcus neoformans VM-MCMMPI in absence of fluconazole by checkerboard microtiter test; type: functional; method in brief: as §1
[20] = test system: Cryptococcus bacillisporus; assay: Ratio of compound MIC for Cryptococcus gattii ATCC 32608 in presence of fluconazole to compound MIC for Cryptococcus gattii ATCC 32608 in absence of fluconazole by checkerboard microtiter test; type: functional; method in brief: as §1
Cryptococcus neoformans [21] = assay: Ratio of compound MIC for Cryptococcus neoformans ATCC 62066 in presence of amphotericin B to compound MIC for Cryptococcus neoformans ATCC 62066 in absence of amphotericin B by checkerboard microtiter test; type: functional; method in brief: as §1
Cryptococcus neoformans [22] = assay: Ratio of compound MIC for Cryptococcus neoformans 5396 in presence of fluconazole to compound MIC for Cryptococcus neoformans 5396 in absence of fluconazole by checkerboard microtiter test; type: functional; method in brief: as §1
Cryptococcus neoformans [23] = assay: Ratio of compound MIC for Cryptococcus neoformans 5396 in presence of amphotericin B to compound MIC for Cryptococcus neoformans 5396 in absence of amphotericin B by checkerboard microtiter test; type: functional; method in brief: as §1
[24] = test system: Cryptococcus bacillisporus; assay: Ratio of compound MIC for Cryptococcus gattii ATCC 32608 in presence of amphotericin B to compound MIC for Cryptococcus gattii ATCC 32608 in absence of amphotericin B by checkerboard microtiter test; type: functional; method in brief: as §1
[25] = test system: Cryptococcus gattii species complex; assay: Ratio of compound MIC for Cryptococcus gattii 135L/03 in presence of fluconazole to compound MIC for Cryptococcus gattii 135L/03 in absence of fluconazole by checkerboard microtiter test; type: functional, Cryptococcus bacillisporus; method in brief: as §1
[26] = test system: Cryptococcus gattii species complex; assay: Ratio of compound MIC for Cryptococcus gattii 196L/03 in presence of fluconazole to compound MIC for Cryptococcus gattii 196L/03 in absence of fluconazole by checkerboard microtiter test; type: functional, Cryptococcus bacillisporus; method in brief: as §1
[27] = test system: Cryptococcus gattii species complex; assay: Ratio of compound MIC for Cryptococcus gattii L24/01 in presence of fluconazole to compound MIC for Cryptococcus gattii L24/01 in absence of fluconazole by checkerboard microtiter test; type: functional, Cryptococcus bacillisporus; method in brief: as §1
Cryptococcus neoformans [28] = assay: Ratio of compound MIC for Cryptococcus neoformans 96806 in presence of fluconazole to compound MIC for Cryptococcus neoformans 96806 in absence of fluconazole by checkerboard microtiter test; type: functional; method in brief: as §1
[29] = test system: Cryptococcus gattii species complex; assay: Ratio of compound MIC for Cryptococcus gattii 1913ER in presence of fluconazole to compound MIC for Cryptococcus gattii 1913ER in absence of fluconazole by checkerboard microtiter test; type: functional, Cryptococcus bacillisporus; method in brief: as §1
Cryptococcus neoformans [30] = assay: Ratio of compound MIC for Cryptococcus neoformans 96806 in presence of amphotericin B to compound MIC for Cryptococcus neoformans 96806 in absence of amphotericin B by checkerboard microtiter test; type: functional; method in brief: as §1

COc1ccc(-c2csc(N/N=C(\C)CCO)n2)cc1
fractional inhibitory concentration index (FICI) [1]: 1.01
fractional inhibitory concentration index (FICI) (Cryptococcus neoformans [2]): 7.44
fractional inhibitory concentration index (FICI) (Cryptococcus neoformans [3]): 4.33
fractional inhibitory concentration index (FICI) (Cryptococcus neoformans [4]): 1.58
fractional inhibitory concentration index (FICI) [5]: 2.14
fractional inhibitory concentration index (FICI) (Cryptococcus neoformans [6]): 1.92
fractional inhibitory concentration index (FICI) [7]: 2.78
fractional inhibitory concentration index (FICI) (Cryptococcus gattii): 2.98
fractional inhibitory concentration index (FICI) [8]: 4.98
fractional inhibitory concentration index (FICI) (Cryptococcus neoformans [9]): 2.58
fractional inhibitory concentration index (FICI) (Cryptococcus neoformans [10]): 2.1
fractional inhibitory concentration index (FICI) (Cryptococcus neoformans [11]): 2.78
fractional inhibitory concentration index (FICI) [12]: 2.32
fractional inhibitory concentration index (FICI) (Cryptococcus neoformans [13]): 4.98
fractional inhibitory concentration index (FICI) (Cryptococcus neoformans [14]): 1.98
fractional inhibitory concentration index (FICI) [15]: 4.98
fractional inhibitory concentration index (FICI) (Cryptococcus neoformans [16]): 1.47
fractional inhibitory concentration index (FICI) (Cryptococcus neoformans [17]): 2.67
selectivity ratio [18]: 222
fractional inhibitory concentration index (FICI) (Cryptococcus neoformans [19]): 4.33
fractional inhibitory concentration index (FICI) [20]: 2.32
fractional inhibitory concentration index (FICI) (Cryptococcus neoformans [21]): 2.58
fractional inhibitory concentration index (FICI) (Cryptococcus neoformans [22]): 1.32
fractional inhibitory concentration index (FICI) (Cryptococcus neoformans [23]): 1.58
fractional inhibitory concentration index (FICI) [24]: 3.14
fractional inhibitory concentration index (FICI) [25]: 2.38
fractional inhibitory concentration index (FICI) [26]: 1.95
fractional inhibitory concentration index (FICI) [27]: 3.32
fractional inhibitory concentration index (FICI) (Cryptococcus neoformans [28]): 2.01
fractional inhibitory concentration index (FICI) [29]: 2.47
fractional inhibitory concentration index (FICI) (Cryptococcus neoformans [30]): 2.78
